Key:
[1] = tested on: Human immunodeficiency virus; experiment: Inhibitory concentration against wild type Human immuno deficiency virus (HXB2) was determined in an MT-4 cell line; format: functional, organism-based; conditions: Human immunodeficiency virus 1, MT4
[2] = tested on: Human immunodeficiency virus; experiment: Inhibitory concentration against protease inhibitor-resistant mutant Human immuno deficiency virus (EP13) was determined in an MT-4 cell line; conditions: Human immunodeficiency virus 1, MT4
[3] = tested on: Human immunodeficiency virus; experiment: Inhibitory concentration against protease inhibitor-resistant mutant Human immuno deficiency virus (D545701) was determined in an MT-4 cell line; conditions: Human immunodeficiency virus 1, MT4
[4] = tested on: Rattus norvegicus; experiment: Bioavailability of the compound in rat was determined; Dose at 1.0 mg/kg; format: functional, organism-based
[5] = tested on: Canis lupus familiaris; experiment: Bioavailability in dog at 0.5 mg/kg dose co-administered with 4.0 mg/kg ritonavir; format: functional, organism-based
Method in brief: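 Ritonavir-boosted bioavailability was calculated as the oral AUC with co-administered ritonavir divided by the IV AUC without ritonavir.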

[6] = tested on: Rattus norvegicus; experiment: Clearance in rats at 1.0 mg/kg iv dose; format: functional, organism-based; design: dose 1 mg/kg
[7] = tested on: Canis lupus familiaris; experiment: Half life in dogs at 0.5 mg/kg iv dose co-administered with ritonavir 4.0 mg/kg; format: functional, organism-based
[8] = tested on: Rattus norvegicus; experiment: Half life in rat was determined at a dose 1.0 mg/kg; format: functional, organism-based; design: dose 1 mg/kg
[9] = tested on: Canis lupus familiaris; experiment: Bioavailability in dog at 0.5 mg/kg dose; format: functional, organism-based
[10] = tested on: Canis lupus familiaris; experiment: Clearance in dogs at 0.5 mg/kg iv dose; format: functional, organism-based; design: dose 0.5 mg/kg
[11] = tested on: Canis lupus familiaris; experiment: Half life in dogs at 0.5 mg/kg iv dose; format: functional, organism-based; design: dose 0.5 mg/kg
[12] = tested on: Canis lupus familiaris; experiment: Clearance in dogs at 0.5 mg/kg dose; format: functional, organism-based; design: dose 0.5 mg/kg
[13] = tested on: Rattus norvegicus; experiment: Bioavailability in rats at 1.0 mg/kg iv dose; format: functional, organism-based

Row | Structure (SMILES) | IC50 [1] [µM] | IC50 [2] [µM] | IC50 [3] [µM] | further results
1 | CC(C)CN(C[C@@H](O)[C@H](Cc1ccccc1)NC(=O)O[C@H]1CCOC1)S(=O)(=O)c1ccc(N)cc1 [AMPRENAVIR] | 0.13 | 0.44 | > 1 | 
2 | COC(=O)NCCOc1ccc(C[C@H](NC(=O)O[C@H]2CO[C@H]3OCC[C@H]32)[C@H](O)CN(CC(C)C)S(=O)(=O)c2ccc3c(c2)OCO3)cc1 | 0.003 | 0.0029 | 0.0071 | bioavailability [4]: 1%; bioavailability [5]: 33%; CL (mL.min-1.kg-1) [6]: 0.917; T1/2 [7]: 36 min; T1/2 [8]: 96 min; bioavailability [9]: 0%; CL (mL.min-1.kg-1) [10]: 1.13
3 | COC(=O)N[C@H](C(=O)N[C@@H](Cc1ccccc1)[C@@H](O)CN(Cc1ccc(-c2ccccn2)cc1)NC(=O)[C@@H](NC(=O)OC)C(C)(C)C)C(C)(C)C [ATAZANAVIR] | 0.025 | 0.093 | 0.07 | 
4 | CC(C)CN(C[C@@H](O)[C@H](Cc1ccc(OCCNC(=O)N(C)C)cc1)NC(=O)O[C@H]1CO[C@H]2OCC[C@H]21)S(=O)(=O)c1ccc2c(c1)OCO2 | 0.037 | 0.0091 | 0.011 | 
5 | CNC(=O)NCCCOc1ccc(C[C@H](NC(=O)O[C@H]2CO[C@H]3OCC[C@H]32)[C@H](O)CN(CC(C)C)S(=O)(=O)c2ccc3c(c2)OCO3)cc1 | 0.119 | 0.056 | 0.043 | 
6 | Cc1cccc(C)c1OCC(=O)N[C@@H](Cc1ccccc1)[C@@H](O)C[C@H](Cc1ccccc1)NC(=O)[C@H](C(C)C)N1CCCNC1=O [LOPINAVIR] | 0.04 | 0.4 | > 1 | 
7 | CC(=O)NCCOc1ccc(C[C@H](NC(=O)O[C@H]2CO[C@H]3OCC[C@H]32)[C@H](O)CN(CC(C)C)S(=O)(=O)c2ccc3c(c2)OCO3)cc1 | 0.14 | 0.052 | 0.053 | 
8 | CC(C)CN(C[C@@H](O)[C@H](Cc1ccc(OCCCNC(=O)N(C)C)cc1)NC(=O)O[C@H]1CO[C@H]2OCC[C@H]21)S(=O)(=O)c1ccc2c(c1)OCO2 | 0.025 | 0.011 | 0.011 | 
9 | Cc1c(O)cccc1C(=O)N[C@@H](CSc1ccccc1)[C@H](O)CN1C[C@H]2CCCC[C@H]2C[C@H]1C(=O)NC(C)(C)C [NELFINAVIR] | 0.32 | 0.45 | > 1 | 
10 | CC(C)(C)NC(=O)[C@@H]1CN(Cc2cccnc2)CCN1C[C@@H](O)C[C@@H](Cc1ccccc1)C(=O)N[C@H]1c2ccccc2C[C@H]1O [INDINAVIR] | 0.05 | 0.33 | 0.44 | 
11 | CC(C)CN(C[C@@H](O)[C@H](Cc1ccc(OCCCNS(C)(=O)=O)cc1)NC(=O)O[C@H]1CO[C@H]2OCC[C@H]21)S(=O)(=O)c1ccc2c(c1)OCO2 | 0.041 | 0.02 | 0.021 | 
12 | CNC(=O)NCCOc1ccc(C[C@H](NC(=O)O[C@H]2CO[C@H]3OCC[C@H]32)[C@H](O)CN(CC(C)C)S(=O)(=O)c2ccc3c(c2)OCO3)cc1 | 0.2 | 0.131 | 0.13 | 
13 | COC(=O)NCCCOc1ccc(C[C@H](NC(=O)O[C@H]2CO[C@H]3OCC[C@H]32)[C@H](O)CN(CC(C)C)S(=O)(=O)c2ccc3c(c2)OCO3)cc1 | 0.0028 | 0.0026 | 0.0071 | T1/2 [11]: 66 min; CL (mL.min-1.kg-1) [12]: 0.5; CL (mL.min-1.kg-1) [6]: 0.717; bioavailability [13]: 3%; T1/2 [8]: 12 min; bioavailability [9]: 1%
14 | CC(C)CN(C[C@@H](O)[C@H](Cc1ccc(OCCNS(C)(=O)=O)cc1)NC(=O)O[C@H]1CO[C@H]2OCC[C@H]21)S(=O)(=O)c1ccc2c(c1)OCO2 | 0.062 | 0.0091 | 0.02 | 
15 | COC(=O)NCCCCC(C)(C)CN(C[C@@H](O)[C@H](Cc1ccccc1)NC(=O)O[C@H]1CO[C@H]2OCC[C@H]21)S(=O)(=O)c1ccc2c(c1)OCO2 | 0.0022 | 0.019 | 0.015 | 
16 | CC(C)CN(C[C@@H](O)[C@H](Cc1ccc(OCCCCNC(=O)N(C)C)cc1)NC(=O)O[C@H]1CO[C@H]2OCC[C@H]21)S(=O)(=O)c1ccc2c(c1)OCO2 | 0.065 | 0.022 | 0.032 | 

More lines, main results first:

Row | IC50 [1] [µM] | IC50 [2] [µM] | IC50 [3] [µM] | Structure (SMILES) | further results
17 | 0.067 | 0.05 | 0.065 | CC(C)CN(C[C@@H](O)[C@H](Cc1ccc(OCCCN)cc1)NC(=O)O[C@H]1CO[C@H]2OCC[C@H]21)S(=O)(=O)c1ccc2c(c1)OCO2 | 
18 | 0.057 | 0.018 | 0.02 | CC(=O)NCCCOc1ccc(C[C@H](NC(=O)O[C@H]2CO[C@H]3OCC[C@H]32)[C@H](O)CN(CC(C)C)S(=O)(=O)c2ccc3c(c2)OCO3)cc1 | 
19 | 0.0026 | 0.0026 | 0.0066 | COC(=O)NCCCCOc1ccc(C[C@H](NC(=O)O[C@H]2CO[C@H]3OCC[C@H]32)[C@H](O)CN(CC(C)C)S(=O)(=O)c2ccc3c(c2)OCO3)cc1 | 
20 | 0.06 | 0.026 | 0.022 | CNC(=O)NCCCCOc1ccc(C[C@H](NC(=O)O[C@H]2CO[C@H]3OCC[C@H]32)[C@H](O)CN(CC(C)C)S(=O)(=O)c2ccc3c(c2)OCO3)cc1 | 
21 | 0.015 | 0.014 | 0.028 | CC(C)CN(C[C@@H](O)[C@H](Cc1ccc(OCCCCN)cc1)NC(=O)O[C@H]1CO[C@H]2OCC[C@H]21)S(=O)(=O)c1ccc2c(c1)OCO2 | 
22 | 0.18 | 0.15 | 0.13 | CC(C)CN(C[C@@H](O)[C@H](Cc1ccc(OCCN)cc1)NC(=O)O[C@H]1CO[C@H]2OCC[C@H]21)S(=O)(=O)c1ccc2c(c1)OCO2 | 
23 | 0.015 | 0.0059 | 0.0092 | CC(C)CN(C[C@@H](O)[C@H](Cc1ccc(OCCCCNS(C)(=O)=O)cc1)NC(=O)O[C@H]1CO[C@H]2OCC[C@H]21)S(=O)(=O)c1ccc2c(c1)OCO2 | 
24 | 0.039 | 0.013 | 0.016 | CC(=O)NCCCCOc1ccc(C[C@H](NC(=O)O[C@H]2CO[C@H]3OCC[C@H]32)[C@H](O)CN(CC(C)C)S(=O)(=O)c2ccc3c(c2)OCO3)cc1 | 

— ChEMBL document CHEMBL1140366, “Novel P1 chain-extended HIV protease inhibitors possessing potent anti-HIV activity and remarkable inverse antiviral resistance profiles” (Bioorg Med Chem Lett, 2005)
